Published values gathered from unrelated publications.
Lines come from different studies, so protocols differ. In brackets after ≈: the same amount, converted by molar mass.
Organism: Mycobacterium tuberculosis
Effect on: microbial growth

| SMILES | test | system | setting | endpoint | result |
| --- | --- | --- | --- | --- | --- |
| FC(F)(F)c1ccc(CCNc2cc(-c3cccs3)nc3nncn23)cc1 |  | H37RV |  | MIC | 0.31 µM |
| CCCCCCC#Cc1cncc(-c2nnc(SCCCn3ccc(=O)[nH]c3=O)n2C)c1 | resazurin | ERDMAN |  | IC50 | 25 µM |
| COc1ccc(-c2cc(C(F)(F)F)c3c(N)c(C(=O)N4CCCC4(C)C)sc3n2)cc1 |  | H37RV |  | IC50 | > 100 µM |
| c1ccc(-c2cc(NCCC34CC5CC(CC(C5)C3)C4)n3cnnc3n2)nc1 |  | H37RV |  | MIC | 11 µM |
| O=c1c2cc(Cl)cnc2[nH]c(=S)n1Cc1cccnc1 |  | H37RV |  | MIC90 | > 100 µM |
| CCCCCCC#Cc1cncc(-c2nnc(SCc3ccc([N+](=O)[O-])o3)n2CCO)c1 | resazurin | ERDMAN |  | IC50 | 1.3 µM |
| N#Cc1cc2c(=O)n(Cc3cccnc3)c(=S)[nH]c2cn1 |  | H37RV |  | MIC90 | 85.8 µM (≈ 25.3 µg/mL) |
| NNC(=O)c1ccncc1 |  | H37RA |  | MIC90 | 0.34 µM (≈ 0.0466 µg/mL) |
| Cc1nnc2nc(-c3ccccn3)cc(NCCc3ccc(Cl)cc3)n12 |  | H37RV |  | MIC | 24 µM |
| CCCCCCC#Cc1cncc(-c2nnc(SCc3cc([N+](=O)[O-])cc([N+](=O)[O-])c3)n2CCOC2OC(CN)C(O)C2O)c1 (stereo not shown) | resazurin | ERDMAN |  | IC50 | 18 µM |
| O=c1c2cc(C(F)(F)F)ncc2[nH]c(=S)n1Cc1cccnc1 |  | H37RV |  | MIC90 | 45.5 µM (≈ 15.4 µg/mL) |
| CCc1cc(=O)c2c(OCC3CO3)c3ccoc3c(OC)c2o1 (stereo not shown) | resazurin | H37RV | 21 days | MIC | 128 mg/L |
| COc1ccc(-c2cc(C(F)(F)F)c3c(N)c(C(=O)N4CCC4)sc3n2)cc1 |  | H37RV |  | IC50 | > 100 µM |
| CCCCCCC#Cc1cncc(-c2nnc(SCc3ccc(Cl)cc3)n2CCO)c1 | resazurin | ERDMAN |  | IC50 | 49 µM |
| NNC(=O)c1ccncc1 |  |  |  | MIC50 | 0.1 mg/L (≈ 0.729 µM) |
| CCCCCCC#Cc1cncc(-c2nnc(SCc3ccc(Cl)cc3)n2CCCN)c1 | resazurin | ERDMAN |  | IC50 | 29 µM |
| Cc1ccc(-c2cc(NCCc3ccc(C(F)(F)F)cc3)n3cnnc3n2)o1 |  | H37RV |  | MIC | 0.37 µM |
| Cc1ccc(Cn2c(=S)[nH]c3ccc(Cl)cc3c2=O)cn1 |  | H37RV |  | MIC90 | > 25 µM |
| NCC[C@H](O)C(=O)N[C@@H]1C[C@H](N)[C@@H](O[C@H]2O[C@H](CN)[C@@H](O)[C@H](O)[C@H]2O)[C@H](O)[C@H]1O[C@H]1O[C@H](CO)[C@@H](O)[C@H](N)[C@H]1O |  | H37RV |  | MIC50 | 1.2 mg/L (≈ 2.05 µM) |
| CCc1cc(=O)c2c(OCC(O)CN3CCC(C)CC3)c3ccoc3c(OC)c2o1 (stereo not shown) | resazurin |  | 21 days | MIC | 32 mg/L |
| NC(=O)c1cc(Br)ccc1OCCc1cccc(F)c1 |  |  |  | IC50 | 2 µM |
| O=C(c1cc2ccc(-c3ccccc3)nc2s1)N1CCCC1 |  | H37RV | 5 days | IC90 | > 100 µM |

| SMILES | test | system | setting | endpoint | result |
| --- | --- | --- | --- | --- | --- |
| Cc1ccc(CCNc2cc(-c3nccs3)nc3nncn23)cc1 |  | H37RV | 5 days | MIC | 32 µM |
| COC(=O)c1cc2[nH]c(=S)n(Cc3cccnc3)c(=O)c2cc1Cl |  | H37RV |  | MIC90 | > 100 µM |
| CC[C@@H](CO)NCCN[C@@H](CC)CO | resazurin |  | 21 days | MIC | 0.5 mg/L |
| c1ccc(-c2cc(NCCC34CC5CC(CC(C5)C3)C4)n3ncnc3n2)nc1 |  | H37RV |  | MIC | 12 µM |
| CCCCCCC#Cc1cncc(-c2nnc(SC[C@H]3O[C@@H](n4ccc(=O)[nH]c4=O)[C@H](O)[C@@H]3O)n2CCO)c1 | resazurin | ERDMAN |  | IC50 | 196 µM |
| Clc1ccc(CCNc2cc(C3CCCO3)nc3nncn23)cc1 (stereo not shown) |  | H37RV |  | MIC | 73 µM |
| CCC(NC(=O)c1sc2nc(-c3ccc(OC)cc3)cc(C(F)(F)F)c2c1N)c1ccccc1 (stereo not shown) |  | H37RV |  | IC50 | 0.55 µM |
| O=c1c2cc(Cl)c(CO)cc2[nH]c(=S)n1Cc1cncc(-c2nnn[nH]2)c1 |  | H37RV |  | MIC90 | 59.2 µM (≈ 23.8 µg/mL) |
| COc1ccc(-c2cc(C(F)(F)F)c3c(N)c(C(=O)N4CC(F)(F)C4)sc3n2)cc1 |  | H37RV |  | IC50 | > 50 µM |
| Cc1ccc(-c2cc(NCCc3ccc(OC(F)(F)F)cc3)n3cnnc3n2)o1 |  | H37RV |  | MIC | 0.46 µM |
| Nc1c(C(=O)Nc2cccnc2)sc2nc(-c3ccccc3)cc(C(F)(F)F)c12 |  | H37RV |  | IC50 | > 100 µM |
| CO[C@H]1/C=C/O[C@@]2(C)Oc3c(C)c(O)c4c(O)c(c(/C=N/N5CCN(C)CC5)c(O)c4c3C2=O)NC(=O)/C(C)=C\C=C\[C@H](C)[C@H](O)[C@@H](C)[C@@H](O)[C@@H](C)[C@H](OC(C)=O)[C@@H]1C |  | H37RV |  | MIC50 | 0.06 mg/L (≈ 0.0729 µM) |
| CCc1cc(=O)c2c(OCC(O)CN3CCCCC3)c3ccoc3c(OC)c2o1 (stereo not shown) | resazurin |  | 21 days | MIC | 32 mg/L |
| COC(=O)OCc1cc2[nH]c(=S)n(Cc3cccnc3)c(=O)c2cc1Cl |  | H37RV |  | MIC90 | 3.42 µM (≈ 1.34 µg/mL) |
| CCCCCCC#Cc1cncc(-c2nnc(SCc3ccc([N+](=O)[O-])cc3)n2CCCN)c1 | resazurin | ERDMAN |  | IC50 | 20 µM |
| CCN(CC)C(=O)c1sc2ncccc2c1N |  | H37RV |  | IC50 | > 100 µM |
| CC(=O)c1cc(-c2ccoc2)ccc1OCCc1cccc(F)c1 |  |  |  | IC50 | 0.26 µM |
| CCCCCCC#Cc1cncc(-c2nnc(SC[C@H]3O[C@@H](n4ccc(=O)[nH]c4=O)[C@H](O)[C@@H]3O)n2C)c1 | resazurin | ERDMAN |  | IC50 | 98 µM |
| O=c1c2cc(Cl)c(CF)cc2[nH]c(=S)n1Cc1cccnc1 |  | H37RV |  | MIC90 | 6.72 µM (≈ 2.26 µg/mL) |
| Cc1cccc(NC(=O)c2sc3nc(-c4ccco4)cc(C(F)(F)F)c3c2N)c1C |  | H37RV |  | IC50 | > 100 µM |
| CCc1cc(=O)c2c(OCC(O)CN3CCOCC3)c3ccoc3c(OC)c2o1 (stereo not shown) | resazurin | H37RV | 21 days | MIC | 256 mg/L |
